Measured values pooled from the literature.
Protocols differ between the studies behind these lines. ≈ marks a conversion by molar mass, not a printed value.
Organism: Mycobacterium tuberculosis
Read-out: microbial growth

Structure (SMILES) | assay | test system | conditions | quantity | result
Nc1c(C(=O)N2CCOCC2)sc2nc(Cl)ccc12 |  | H37RV |  | IC50 | > 100 µM
Cc1ccc(CCNc2cc(-c3ccc(Cl)s3)nc3nncn23)cc1 |  | H37RV |  | MIC | 4.8 µM
COc1ccc(-c2cc(C(F)(F)F)c3c(N)c(C(=O)Nc4cc(C)ccc4C)sc3n2)cc1 |  | H37RV |  | IC50 | > 100 µM
O=C(Cc1ccccc1)Nc1cc(-c2ccccn2)nc2nncn12 |  | H37RV |  | IC90 | 2 µM
COCCNC(=O)c1sc2nc(-c3ccc(OC)cc3)cc(C(F)(F)F)c2c1N |  | H37RV |  | IC50 | > 100 µM
CCCCCCC#Cc1cncc(-c2nnc(SCc3ccc(Cl)cc3)n2CCO)c1 | resazurin | ERDMAN |  | IC50 | 49 µM
COc1ccc(-c2cc(C(F)(F)F)c3c(N)c(C(=O)N4CC(F)(F)C4)sc3n2)cc1 |  | H37RV |  | IC50 | > 50 µM
CCCCCCC#Cc1cncc(-c2nnc(SCCCn3ccc(=O)[nH]c3=O)n2C)c1 | resazurin | ERDMAN |  | IC50 | 25 µM
Cc1ccc(-c2cc(NCCc3ccc(OC(F)(F)F)cc3)n3cnnc3n2)o1 |  | H37RV |  | MIC | 0.46 µM
COC(=O)OCc1cc2[nH]c(=S)n(Cc3cccnc3)c(=O)c2cc1Cl |  | H37RV |  | MIC90 | 3.42 µM (≈ 1.34 µg/mL)
COc1ccc(-c2cc(C(F)(F)F)c3c(N)c(C(=O)N4CCC4)sc3n2)cc1 |  | H37RV |  | IC50 | > 100 µM
CC(c1cccnc1)n1c(=S)[nH]c2ccc(Cl)cc2c1=O (stereo not shown) |  | H37RV |  | MIC90 | 66.2 µM (≈ 21 µg/mL)
Cc1cccc(NC(=O)c2sc3nc(-c4cccs4)cc(C(F)(F)F)c3c2N)c1C |  | H37RV |  | IC50 | > 100 µM
CC(c1cccnc1)n1c(=S)[nH]c2cc(CO)c(Cl)cc2c1=O (stereo not shown) |  | H37RV |  | MIC90 | > 100 µM
CO[C@H]1/C=C/O[C@@]2(C)Oc3c(C)c(O)c4c(O)c(c(/C=N/N5CCN(C)CC5)c(O)c4c3C2=O)NC(=O)/C(C)=C\C=C\[C@H](C)[C@H](O)[C@@H](C)[C@@H](O)[C@@H](C)[C@H](OC(C)=O)[C@@H]1C |  |  |  | MIC50 | 0.01 µg/mL (≈ 0.0122 µM)
Cc1ccc(Cn2c(=S)[nH]c3ccc(Cl)cc3c2=O)cn1 |  | H37RV |  | MIC90 | > 25 µM
COc1ccc(-c2cc(C(F)(F)F)c3c(N)c(C(=O)N4CCCC4)sc3n2)cc1 |  | H37RV |  | IC50 | > 50 µM
CCCCCCC#Cc1cncc(-c2nnc(SCc3cc([N+](=O)[O-])cc([N+](=O)[O-])c3)n2CCO)c1 | resazurin | ERDMAN |  | IC50 | 1.4 µM
COc1ccc(CCNc2cc(-c3ccccn3)nc3cc(C4CC4)nn23)cc1 |  | H37RV |  | MIC | 42 µM

Structure (SMILES) | assay | test system | conditions | quantity | result
COc1ccc(-c2cc(C(F)(F)F)c3c(N)c(C(=O)NC45CC6CC(CC(O)(C6)C4)C5)sc3n2)cc1 |  | H37RV |  | IC50 | > 100 µM
Cc1ccc(CCNc2cc(-c3nccs3)nc3nncn23)cc1 |  | H37RV |  | MIC | 32 µM
CCCCCCC#Cc1cncc(-c2nnc(SCc3cc([N+](=O)[O-])cc([N+](=O)[O-])c3)n2CCCN)c1 | resazurin | ERDMAN |  | IC50 | 3.2 µM
NC(=O)c1cc(Br)ccc1OCCc1cccc(F)c1 |  |  |  | IC50 | 2 µM
O=c1c2cc(Cl)c(CF)cc2[nH]c(=S)n1Cc1cccnc1 |  | H37RV |  | MIC90 | 6.72 µM (≈ 2.26 µg/mL)
Cc1nnc2nc(-c3ccccn3)cc(NCCc3ccc(Cl)cc3)n12 |  | H37RV |  | MIC | 24 µM
O=c1c2cc(C(F)(F)F)ncc2[nH]c(=S)n1Cc1cccnc1 |  | H37RV |  | MIC90 | 45.5 µM (≈ 15.4 µg/mL)
CC(=O)c1ccc(OCCc2cccc(F)c2)c(C(N)=O)c1 |  |  |  | IC50 | 1.3 µM
CCc1cc(=O)c2c(OCC(O)CN3CCCCC3)c3ccoc3c(OC)c2o1 (stereo not shown) | resazurin |  | 21 days | MIC | 32 µg/mL
c1ccc(-c2cc(NCCC34CC5CC(CC(C5)C3)C4)n3cnnc3n2)nc1 |  | H37RV |  | MIC | 11 µM
CCc1cc(=O)c2c(OCC(O)CN3CCC(C)CC3)c3ccoc3c(OC)c2o1 (stereo not shown) | resazurin |  | 21 days | MIC | 32 µg/mL
NCC[C@H](O)C(=O)N[C@@H]1C[C@H](N)[C@@H](O[C@H]2O[C@H](CN)[C@@H](O)[C@H](O)[C@H]2O)[C@H](O)[C@H]1O[C@H]1O[C@H](CO)[C@@H](O)[C@H](N)[C@H]1O |  | H37RV |  | MIC50 | 1.2 µg/mL (≈ 2.05 µM)
O=C(O)c1cc2[nH]c(=S)n(Cc3cccnc3)c(=O)c2cc1Cl |  | H37RV |  | MIC90 | > 100 µM
COc1ccc(CCNc2cc(-c3ccccn3)nc3nncn23)cc1 |  | H37RV |  | MIC | 0.39 µM
NNC(=O)c1ccncc1 |  | H37RV |  | MIC50 | 0.56 µg/mL (≈ 4.08 µM)
O=c1c2cc(Cl)c(CO)cc2[nH]c(=S)n1Cc1cncc(-c2nnn[nH]2)c1 |  | H37RV |  | MIC90 | 59.2 µM (≈ 23.8 µg/mL)
NNC(=O)c1ccncc1 | resazurin |  | 21 days | MIC | 0.5 µg/mL
CCCCCCC#Cc1cncc(-c2nnc(SCc3ccc([N+](=O)[O-])o3)n2CCO)c1 | resazurin | ERDMAN |  | IC50 | 1.3 µM
